Measurements published in publication PMC9091711 (RSC Advances, 2018).

How the values were obtained:
caspase-3 = assay: Active caspase-3 expression by flow cytometry; type: cell-based, human; conditions: Jurkat cells, 24 h, 4a at IC50 concentration
Summary of the method: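 Jurkat cells were seeded at 1 × 10^6 cells per well and left 12 h, then exposed to the test compound for 24 h. Cells were harvested, fixed in 70% ice-cold ethanol at −20 °C for 30 min, and washed twice with PBS. They were stained with FITC anti-active caspase-3 antibody for 60 min at room temperature in the dark, washed, resuspended in PBS and analysed by flow cytometry.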

Jurkat cells = assay: Annexin V-FITC/PI apoptosis assay by flow cytometry; type: cell-based, human; conditions: 24 h, 4a at IC50 concentration
[1] = cited from earlier work

CC[C@@]1(O)C(=O)OCc2c1cc1n(c2=O)Cc2cc3ccccc3nc2-1 [CPT, camptothecin]
Active caspase-3 expression (M2, apoptotic cells) (caspase-3): > 54%
Apoptotic dying cells (M2, Annexin-V-FITC fluorescence intensity) (Jurkat cells): 68%
Cells in late stage apoptosis (Jurkat cells; Annexin V-FITC/PI): 14%

CC(C)(C)C[C@@H]1N[C@@H](C(=O)N[C@H]2CC[C@H](O)CC2)[C@H](c2cccc(Cl)c2F)[C@]12C(=O)Nc1cc(Cl)ccc12 [MI-773]
Stability in solution [1]: low stability in solution
